In data set [1] the target is T1, C-X-C chemokine receptor type 4 (Homo sapiens, UniProt P61073). In words: Antagonist activity at CXCR4 in human Chem-1 cells assessed as inhibition of SDF-1alpha-mediated calcium flux preincubated for 10 mins by FLIPR assay. The class given is functional, cell-based. (In general: A change in cytosolic calcium serves as a functional read-out for many receptors and channels.)

The nature of data set [2]: Cytotoxicity against human MAGI-CCR5 cells assessed as cell viability after 2 to 6 days by MTS assay.
In data set [3] the target is T1, C-X-C chemokine receptor type 4. In words: Ratio of IC50 for CXCR4 in human MAGI-CCR5 cells assessed as inhibition of HIV-1 3B entry to IC50 for CXCR4 in human Chem-1 cells assessed as inhibition of SDF-1alpha-mediated calcium flux. Format: functional, cell-based. The essentials:
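Two IC50s taken as a ratio. The first is from blockade of HIV-1 IIIB attachment in CCR5/CXCR4-expressing HeLaCD4-LTR-β-gal (MAGI) cells, with cytotoxicity (TC50) assessed alongside. The second is from inhibition of CXCL12-induced Ca2+ flux/release in Chem-1 cells. Each assay was run in duplicate.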

A value given as a limit tells only on which side of the number the result lay.

T1 sequence (P61073 whole entry): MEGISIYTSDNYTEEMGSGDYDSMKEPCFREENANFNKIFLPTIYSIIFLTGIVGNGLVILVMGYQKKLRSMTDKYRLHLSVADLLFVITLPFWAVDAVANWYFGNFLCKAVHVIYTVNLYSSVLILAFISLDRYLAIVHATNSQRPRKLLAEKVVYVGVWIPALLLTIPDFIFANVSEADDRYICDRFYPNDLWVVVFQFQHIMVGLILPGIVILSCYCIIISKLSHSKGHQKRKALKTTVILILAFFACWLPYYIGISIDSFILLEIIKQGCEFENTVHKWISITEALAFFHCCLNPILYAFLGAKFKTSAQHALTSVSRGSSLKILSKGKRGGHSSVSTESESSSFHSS

As a reminder, the IC50 is the point on the concentration scale where inhibition reaches its midpoint. Broadly, the CC50 is the concentration giving 50% cytotoxicity. In the case of `CN(C)C(=O)NCCCCN(C[C@H]1Cc2ccccc2CN1)[C@H]1CCCc2cccnc21`, the IC50 in data set [1] was found to be 180 nM. Further, the CC50 in data set [2] (magi-ccr5) was greater than 10000 nM.
As for `NCCCCN(C[C@H]1NCCc2ccccc21)[C@H]1CCCc2cccnc21`, in data set [2] (magi-ccr5), the cytotoxic concentration (CC50) is greater than 30000 nM.
Take `NCCCCN(C[C@H]1Cc2ccccc2CN1Cc1ccccn1)[C@H]1CCCc2cccnc21`: the IC50 in data set [1] was determined as 56 nM. Moreover, the half-maximal cytotoxic concentration (CC50) in data set [2] (MAGI-CCR5 cells) is greater than 10000 nM.
Turning to `NCCCCN(C[C@@H]1NCCc2ccccc21)[C@H]1CCCc2cccnc21`, in data set [2] (magi-ccr5), the CC50 is greater than 30000 nM.
As to `NCCCCN(C[C@H]1Cc2ccccc2CN1Cc1cocn1)[C@H]1CCCc2cccnc21`, in data set [1], the half-inhibitory concentration (IC50) amounted to 490 nM. Moreover, the CC50 in data set [2] (magi-ccr5) is greater than 10000 nM.
Take `NCCCCN(C[C@H]1Cc2ccccc2CN1Cc1ccncc1)[C@H]1CCCc2cccnc21`: the IC50 in data set [1] was 660 nM. Also, the CC50 in data set [2] (MAGI-CCR5 cells) is greater than 10000 nM.
Regarding `NC(=O)NCCCCN(C[C@H]1Cc2ccccc2CN1)[C@H]1CCCc2cccnc21`, in data set [1], the IC50 is 3 nM. In addition, the CC50 in data set [2] (magi-ccr5) is greater than 10000 nM.
Regarding `CN1Cc2ccccc2C[C@@H]1CN(CCCCN)[C@H]1CCCc2cccnc21`, the IC50 in data set [1] is 39 nM. Besides, in data set [2] (magi-ccr5), the CC50 was greater than 10000 nM.
As to `NCCCCN(C[C@H]1Cc2ccccc2CN1Cc1cccnc1)[C@H]1CCCc2cccnc21`, in data set [1], the IC50 came to 350 nM. Further, the CC50 in data set [2] (MAGI-CCR5 cells) is greater than 10000 nM.
Consider `NCCCCN(C[C@@H]1CCc2ccccc2N1)[C@H]1CCCc2cccnc21`, for which the 50% cytotoxic concentration (CC50) in data set [2] (magi-ccr5) was greater than 30000 nM.
Turning to `NCCCCN(C[C@H]1Cc2ccccc2CN1CC(=O)N1CCOCC1)[C@H]1CCCc2cccnc21`, the IC50 in data set [1] was 570 nM. Moreover, the CC50 in data set [2] (magi-ccr5) was greater than 10000 nM.
For `NCCCCN(C[C@H]1CCc2ccccc2N1)[C@H]1CCCc2cccnc21`, the CC50 in data set [2] (magi-ccr5) is greater than 30000 nM.
`CC(=O)NCCCCN(C[C@H]1Cc2ccccc2CN1)[C@H]1CCCc2cccnc21`: the IC50 in data set [1] is 4 nM. Moreover, the 50% cytotoxic concentration (CC50) in data set [2] (magi-ccr5) is greater than 10000 nM.
`CN(C)CCCCN(C[C@H]1Cc2ccccc2CN1)[C@H]1CCCc2cccnc21`: the half-inhibitory concentration (IC50) in data set [1] was 8 nM. In addition, in data set [2] (MAGI-CCR5 cells), the 50% cytotoxic concentration (CC50) was greater than 10000 nM. For the same compound, in data set [3], the Ratio IC50 stood at 2.
Regarding `CC(C)N1Cc2ccccc2C[C@@H]1CN(CCCCN)[C@H]1CCCc2cccnc21`, the 50% inhibitory concentration (IC50) in data set [1] was determined as 140 nM. Besides, the CC50 in data set [2] (MAGI-CCR5 cells) is greater than 10000 nM.
For `NCCCCN(C[C@@H]1Cc2ccccc2CN1)[C@H]1CCCc2cccnc21`, the half-maximal cytotoxic concentration (CC50) in data set [2] (MAGI-CCR5 cells) was greater than 10000 nM.
With `CC(C)NCCCCN(C[C@H]1Cc2ccccc2CN1)[C@H]1CCCc2cccnc21`, the IC50 in data set [1] is 7 nM. In addition, in data set [2] (MAGI-CCR5 cells), the cytotoxic concentration (CC50) was greater than 10000 nM. In addition, the Ratio IC50 in data set [3] was 2.

For the origin of these results see ChEMBL document CHEMBL3091329, “Discovery of tetrahydroisoquinoline-based CXCR4 antagonists” (ACS Med Chem Lett, 2013).
